This is a sample that favours compounds with a hit; in the whole collection about 2.3% have one here.
TRPC6 activator – mouse TRPC6 channel activators, primary screen, cell-based, HEK293, membrane potential dye. actives 0.13% (n = 310,000). AID 2550, 2010. HEK293-TRPC6 membrane potential dye fluorescence; active compounds read high. B-score at 10 µM. Short transient receptor potential channel 6 (Mus musculus), Q61143;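 active = B-score of the integrated fluorescence ratio above library mean plus 3 SD, and starting fluorescence ratio within library mean plus 5 SD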;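 note: higher score means more depolarization so channel activation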
Target sequence (Q61143 whole entry, looked up): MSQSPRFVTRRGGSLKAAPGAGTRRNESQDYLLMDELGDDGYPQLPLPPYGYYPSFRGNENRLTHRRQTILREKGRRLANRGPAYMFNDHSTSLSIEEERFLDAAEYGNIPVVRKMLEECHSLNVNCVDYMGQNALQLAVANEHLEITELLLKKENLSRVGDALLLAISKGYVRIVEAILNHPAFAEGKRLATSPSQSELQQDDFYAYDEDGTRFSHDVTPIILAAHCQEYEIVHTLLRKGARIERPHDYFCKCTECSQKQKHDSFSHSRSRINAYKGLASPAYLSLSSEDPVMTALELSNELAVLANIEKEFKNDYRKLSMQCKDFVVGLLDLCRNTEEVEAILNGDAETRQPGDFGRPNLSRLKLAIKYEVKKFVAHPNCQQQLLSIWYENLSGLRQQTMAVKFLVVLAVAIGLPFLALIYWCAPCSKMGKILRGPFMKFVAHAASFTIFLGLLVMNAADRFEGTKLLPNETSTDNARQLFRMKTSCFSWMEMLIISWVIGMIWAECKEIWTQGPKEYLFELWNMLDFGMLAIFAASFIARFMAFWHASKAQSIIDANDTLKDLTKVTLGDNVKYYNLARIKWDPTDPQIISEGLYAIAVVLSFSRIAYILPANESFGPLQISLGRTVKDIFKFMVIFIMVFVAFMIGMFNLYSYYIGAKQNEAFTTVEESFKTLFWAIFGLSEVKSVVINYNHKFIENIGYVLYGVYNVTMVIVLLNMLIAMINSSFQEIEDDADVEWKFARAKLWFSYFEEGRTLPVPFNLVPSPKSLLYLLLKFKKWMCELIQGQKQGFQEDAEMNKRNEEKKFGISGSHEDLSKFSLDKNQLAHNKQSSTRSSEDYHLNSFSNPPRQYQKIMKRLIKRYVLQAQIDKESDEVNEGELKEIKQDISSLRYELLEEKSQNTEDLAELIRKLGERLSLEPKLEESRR
TRPC4 inh – inhibitors of mouse TRPC4 channel, primary screen, Fluo4 calcium, HEK293 TRPC4beta/mu-opioid cells. Short transient receptor potential channel 4 (Mus musculus), Q9QUQ5. DAMGO-evoked Fluo4 calcium flux; active compounds read low. B-score at 10 µM. actives 0.39% (n = 300,000). AID 2247, 2010;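 active = B-score over 3 SD under the library average, no early fluorescence shift, positive overall ratio signal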
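Signal: kinetic Fluo4 fluorescence imaging of calcium influx. Material: stable TRPC4beta/mu-opioid receptor HEK293 cells. Probe or stimulus: DAMGO in two steps, submaximal then maximal.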
TRPC4 act – activators of mouse TRPC4 channel, primary screen, Fluo4 calcium, HEK293 TRPC4beta/mu-opioid cells; Short transient receptor potential channel 4 (Mus musculus), Q9QUQ5; Fluo4 calcium fluorescence; active compounds read high; B-score at 10 µM; actives 0.49% (n = 310,000); AID 2237, 2010;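 active = B-score above 5 SD of library B-scores, and initial fluorescence ratio not above library mean plus 5 SD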;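 note: positive B-score marks a calcium rise read as TRPC4 activation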
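Technique: kinetic Fluo4 calcium fluorescence; Test system: TRPC4beta and mu-opioid receptor HEK293 stable cells; Measure: B-scored integrated calcium fluorescence ratio; Benchmarks: low control buffer alone, high control maximal DAMGO; Schedule: 45 min room-temperature Fluo4 loading, 110 s read.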
TRPC6 inh – mouse TRPC6 channel inhibitors, primary screen, cell-based, HEK293, membrane potential dye | Short transient receptor potential channel 6 (Mus musculus), Q61143 | ACh-evoked depolarization; active compounds read low | B-score at 10 µM | actives 1.1% (n = 310,000);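 active = B-score under library mean minus 3 SD, initial fluorescence not abnormally high, positive integrated signal ratio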;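 note: B-score derived from integrated fluorescence ratio over the kinetic read; more negative B-score means stronger inhibition of depolarization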
TRPC4 PAM – positive allosteric modulators of TRPC4, primary screen, cell-based, mouse TRPC4beta, HEK293 mu-opioid, Fluo-4 calcium. B-score at 10 µM. DAMGO EC20, Fluo-4 Ca2+ flux; active compounds read high. actives 0.42% (n = 310,000);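 active = B-score of calcium response area above 5 SD of library B-scores, with initial fluorescence ratio within 5 SD of library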;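 note: B-score of integrated fluorescence ratio over time as area under calcium response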
TRPC4 spec 2 – second selectivity test of TRPC6 inhibitors: effect on mouse TRPC4; shares compounds with TRPC6 inh; HEK293 TRPC4/MOR, membrane potential dye fluorescence; channel activated by saturating DAMGO dose; inhibition, % at 10 µM; actives 42% (n = 920); AID 2776;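 active = compounds whose fluorescence signal differed from control wells by over 3 SD, either direction, in both duplicate plates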
TRPC4 spec – mouse TRPC4 modulation by TRPC6 hits, confirmation, selectivity assay for TRPC6 inhibitor project, cell-based, HEK293 TRPC4/mu-opioid, membrane potential dye; shares compounds with TRPC6 inh; membrane potential fluorescence; activity change, negative = inhibition, % at 10 µM; actives 61% (n = 920); AID 2777, 2010;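 active = rise or fall in signal beyond 3 SD of buffer-only wells in both replicate plates, either sign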;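 note: integrated kinetic ratio of fluorescence range over baseline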
HEK293 MPD ctr 2-1 – nonspecific membrane potential effects, parental HEK293, confirmation, counter-screen for TRPC6 inhibitor project, cell-based, second counter screen. shares compounds with TRPC6 inh. parental HEK293 membrane potential dye fluorescence; maximal acetylcholine challenge after compound addition. signal change vs control, % at 10 µM. actives 31% (n = 920). AID 2779, 2010;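 active = membrane potential signal moving either way by over 3 SD of the maximum-effect control, in both duplicate plates, meaning non-specific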
HEK293 MPD ctr-1 – membrane potential modulation in parental HEK293, confirmation, counter-screen for TRPC6 inhibitor project, cell-based | shares compounds with TRPC6 inh | parental HEK293 membrane potential dye fluorescence | membrane potential signal change, % at 10 µM | actives 60% (n = 920) | AID 2780, 2010;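 active = membrane potential signal shifting up or down by more than 3 SD of buffer-only wells, on both duplicate plates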
HEK293 MPD ctr-2 – parental HEK293 membrane potential modulation, confirmation, counter-screen for TRPC6 modulator project, cell-based; shares compounds with TRPC6 inh; membrane potential dye fluorescence; membrane potential signal change, % at 10 µM; actives 51% (n = 2,400); AID 488924, 2010;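 active = membrane potential signal moves up or down beyond 5 SD from buffer-only wells, on both duplicate plates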
HEK293 MPD ctr 2-2 – second counter-screen for TRPC6 modulators: effect in parental HEK293 cells; shares compounds with TRPC6 inh; membrane potential dye fluorescence; after compound, maximal acetylcholine stimulation; inhibition, % at 10 µM; actives 14% (n = 2,400); AID 488926;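 active = membrane potential signal drops by more than 5 SD from the mean control signal, in both duplicate plates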;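 note: plate controls were acetylcholine ECmax control wells for no effect and buffer only wells for full effect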
TRPC4/MOR mod – TRPC4 modulation by TRPC6 hit compounds, confirmation, selectivity assay for TRPC6 modulator project, cell-based, HEK293 TRPC4/mu-opioid, membrane potential dye, mouse; shares compounds with TRPC6 inh; membrane potential fluorescence; percent change from control (negative = decrease, positive = increase), % at 10 µM; actives 69% (n = 2,400);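 active = membrane potential signal moved up or down beyond 5 SD of buffer control wells, in both duplicate plates, actives on both sides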;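 note: plate controls were assay buffer wells for no effect and DAMGO maximal-effect wells for full effect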
TRPC4/MOR inh 2 – second selectivity test of TRPC6 modulators against mouse TRPC4; shares compounds with TRPC6 inh; HEK293 TRPC4/mu-opioid, membrane potential dye fluorescence; stimulated with maximal-effect DAMGO; inhibition, % at 10 µM; actives 55% (n = 2,400);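 active = drop in membrane potential signal beyond 5 SD of the control wells in both duplicate plates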;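 note: TRPC4 counter screen for TRPC6 hits run under conditions tuned for TRPC6 not TRPC4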
TRPC6 inh conf – mouse TRPC6 channel inhibitors, confirmation, HEK293 cells, membrane potential dye, duplicate; shares compounds with TRPC6 inh; ACh-evoked depolarization; inhibition, % at 10 µM; actives 43% (n = 3,300);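 active = fluorescence ratio falls more than 5 SD below the full-stimulation control mean, in both duplicate runs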;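 note: integrated fluorescence ratio of peak minus minimum over baseline after agonist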
TRPC6 act conf – mouse TRPC6 channel activators, confirmation, HEK293 cells, membrane potential dye, duplicate; activation, % at 10 µM; shares compounds with TRPC6 inh; actives 11% (n = 2,800); HEK293-TRPC6 membrane potential dye fluorescence, FDSS;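 active = ratio signal rise beyond 5 SD above unstimulated control wells' mean, seen in both duplicate runs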;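 note: plate controls were buffer EC0 wells for no effect and acetylcholine ECmax response for full effect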
Active calls of the source: *; i = inactive; nt = no result shown.

SMILES	TRPC6 activator	TRPC4 inh	TRPC4 act	TRPC6 inh	TRPC4 PAM	HEK293 MPD ctr-2	HEK293 MPD ctr 2-2	TRPC4/MOR mod	TRPC4/MOR inh 2	TRPC6 inh conf	TRPC6 act conf	others
O=C(Nc1ccc(S(=O)(=O)N2CCCCC2c2cccnc2)cc1)c1c(F)cccc1F (stereo not given)	i	i	i	-5.1*	i	i	i	i	i	i	i
CN(C)CCSc1nc(N)c2c3c(sc2n1)CN(C)CC3	i	i	i	-8.6*	i	-210%*	i	-39%*	46%*	55%*	i
CCCCNC(=S)Nc1ccc2nc3n(c(=O)c2c1)CCCCC3	i	i	i	i	i	nt	nt	nt	nt	nt	nt
Cc1ccc(C)c(N2CCN(CCCc3ccccc3)CC2)c1	i	i	i	i	i	nt	nt	nt	nt	nt	nt
C[n+]1cccc(/C=N/NC(=O)CC23CC4CC(CC(C4)C2)C3)c1	i	i	i	i	i	nt	nt	nt	nt	nt	nt
N#C/C(=C\c1ccc2c(c1)OCCO2)C(=O)Nc1nccs1	i	i	i	i	i	nt	nt	nt	nt	nt	nt
CCCc1nnc(NC(=O)CCC(=O)N2CCN(Cc3cc(F)ccc3OC)CC2)s1	i	i	i	i	i	nt	nt	nt	nt	nt	nt
CCN(CC)CCSc1nnc2c3ccccc3n(Cc3ccccc3)c2n1	i	i	i	-8.2*	i	nt	nt	nt	nt	66%*	i	TRPC4 spec 2=21%*;TRPC4 spec=12%*;HEK293 MPD ctr 2-1=i;HEK293 MPD ctr-1=-230%*

High-throughput results deposited in PubChem BioAssay by Johns Hopkins Ion Channel Center.
